# Reference: ChEMBL document CHEMBL4251598, “Development of novel bis-pyrazole derivatives as antitumor agents with potent apoptosis induction effects and DNA damage” (Eur J Med Chem, 2018)
# Calls of active or inactive are those of the source.
# Legend:
# SMMC-7721 [1] = assay: Antitumor activity against human SMMC7721 cells xenografted in ip dosed BALB/c mouse assessed as tumor growth inhibition measured every 3 days up to 19 days post dose; format: functional, organism-based
# How it was run: (§1)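 Female BALB/c nude mice, 5-6 weeks old, inoculated subcutaneously with 10^6 SMMC-7721 cells. At 50-100 mm³ tumours, mice were randomized to ip compound (15 or 30 mg/kg), ADM (15 mg/kg) or vehicle, n = 6 per group. Caliper volume ½(L×W²) measured every 3 days to day 19, with body weight monitored. Tumours excised and weighed at the end.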
# SMMC-7721 [2] = assay: Induction of apoptosis in human SMMC7721 cells assessed as increase in cleaved PARP expression at 3.2 uM after 72 hrs by Western blot analysis relative to control; format: functional, cell-based
# How it was run: (§2)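 Sub-confluent SMMC-7721 cells treated with vehicle, compound or ADM at indicated concentrations for 72 h. Lysed on ice in NP-40/deoxycholate/SDS buffer with PMSF and leupeptin. Up to 50 µg protein run on SDS-PAGE, transferred to PVDF and probed with specific antibodies; ECL detection. Bands quantified by densitometry relative to β-actin, mean ± SD of three experiments.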
# SMMC-7721 [3] = assay: Induction of DNA double stranded breaks in human SMMC7721 cells assessed as increase in H2AX phosphorylation at S139 after 72 hrs by Western blot analysis; format: functional, cell-based
# How it was run: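 SMMC-7721 cells treated with vehicle, compound at 0.2, 0.8 or 3.2 μM, or ADM for 72 h. Lysates immunoblotted for H2AX pS139, p-p53 (Ser15), total p53 and β-actin, with ECL detection. Signals quantified by densitometry relative to β-actin, mean ± SD of three experiments.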
# SMMC-7721 [4] = assay: Induction of apoptosis in human SMMC7721 cells assessed as increase in cleaved caspase-3 expression at 3.2 uM after 72 hrs by Western blot analysis relative to control; format: functional, cell-based; how it was run: as §2
# SMMC-7721 [5] = assay: Induction of apoptosis in human SMMC7721 cells assessed as apoptotic cells at 0.8 uM after 72 hrs by FITC-Annexin-V/7AAD/propidium iodide staining based flow cytometry relative to control; format: functional
# How it was run: (§3)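 SMMC-7721 cells cultured overnight, then treated in triplicate with 0.2, 0.8 or 3.2 μM, vehicle, or ADM (3.2 μM) for 72 h. Stained with annexin V and PI (methods section: APC-annexin V/7-AAD) for 15 min at room temperature. Mean ± SD of three independent experiments.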
# [6] = Acute toxicity in ICR mouse assessed as survival at 488.3 mg/kg, ip measured on day 14; format: organism-based; settings: in vivo
# How it was run: (§4)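 Female ICR mice, 10 per group, single intraperitoneal injection at 488.3, 390.6, 312.5, 250 or 200 mg/kg, or vehicle control. Survival, eating, drinking, body weight and activity were monitored for up to 14 days after dosing. MTD was defined as the highest dose giving no drug-related moribund state or death, with temporary body-weight loss within 20%. LD50 was calculated from mortality.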
# [7] = Acute toxicity in ICR mouse at 200 to 488.3 mg/kg, ip; format: organism-based; settings: in vivo; how it was run: as §4
# SGC-7901 [8] = assay: Antiproliferative activity against human SGC7901 cells after 72 hrs by MTT assay; format: functional, cell-based; settings: SGC-7901, 72 h
# How it was run: (§5)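 Cells in DMEM with 10% FBS, 10^4 cells/mL, adhered overnight at 37 °C, 5% CO2. Treated in triplicate with a range of concentrations for 72 h. MTT (5 mg/mL solution) added for the last 4 h, formazan dissolved in DMSO, absorbance read at 570 nm. IC50 calculated from percent inhibition. Mean ± SD of three independent experiments.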
# Mus musculus [9] = assay: Acute toxicity in ICR mouse assessed as effect on drinking behaviour at 200 mg/kg, ip measured up to 14 days post dose; format: organism-based; settings: in vivo, 336 h; how it was run: as §4
# Mus musculus [10] = assay: Toxicity in BALB/c mouse xenografted with human SMMC7721 cells assessed as effect on body weight at 15 to 30 mg/kg, ip measured after 19 days; format: organism-based; settings: in vivo, 456 h; how it was run: as §1
# HCT-116 [11] = assay: Potency index, ratio of ADM IC50 to compound IC50 for human HCT116 cells; format: functional
# Mus musculus [12] = assay: Acute toxicity in ICR mouse assessed as effect on body weight at 200 mg/kg, ip measured up to 14 days post dose; format: organism-based; settings: in vivo, 336 h; how it was run: as §4
# SMMC-7721 [13] = assay: Antiproliferative activity against human SMMC7721 cells after 72 hrs by MTT assay; format: functional, cell-based; settings: SMMC-7721, 72 h; how it was run: as §5
# [14] = Acute toxicity in ICR mouse assessed as survival at 200 mg/kg, ip measured on day 14; format: organism-based; settings: in vivo; how it was run: as §4
# SMMC-7721 [15] = assay: Induction of apoptosis in human SMMC7721 cells assessed as apoptotic cells after 72 hrs by FITC-Annexin-V/7AAD/propidium iodide staining based flow cytometry; format: functional, cell-based; how it was run: as §3
# [16] = Acute toxicity in ICR mouse assessed as survival at 390.6 mg/kg, ip measured on day 14; format: organism-based; settings: in vivo; how it was run: as §4
# HCT-116 [17] = assay: Potency index, ratio of 5-FU IC50 to compound IC50 for human HCT116 cells; format: functional
# Mus musculus [18] = assay: Acute toxicity in ICR mouse assessed as mouse mortality level at 312.5 mg/kg, ip measured on day 3 post dose; format: organism-based; settings: in vivo; how it was run: as §4
# SGC-7901 [19] = assay: Potency index, ratio of 5-FU IC50 to compound IC50 for human SGC7901 cells; format: functional
# SGC-7901 [20] = assay: Potency index, ratio of ADM IC50 to compound IC50 for human SGC7901 cells; format: functional
# Mus musculus [21] = assay: Acute toxicity in ICR mouse assessed as mouse mortality level at 200, ip measured on day 1 to 3 days post dose; format: organism-based; settings: in vivo; how it was run: as §4
# Mus musculus [22] = assay: Acute toxicity in ICR mouse assessed as effect on eating behaviour at 200 mg/kg, ip measured up to 14 days post dose; format: organism-based; settings: in vivo, 336 h; how it was run: as §4
# SMMC-7721 [23] = assay: Induction of apoptosis in human SMMC7721 cells assessed as increase in cleaved caspase-3 expression at 0.2 to 3.2 uM after 72 hrs by Western blot analysis relative to control; format: functional, cell-based; how it was run: as §2
# SMMC-7721 [24] = assay: Potency index, ratio of 5-FU IC50 to compound IC50 for human SMMC7721 cells; format: functional
# SMMC-7721 [25] = assay: Antitumor activity against human SMMC7721 cells xenografted in BALB/c mouse assessed as tumor growth inhibition at 30 mg/kg, ip measured after 19 days relative to control; format: functional; settings: SMMC-7721, ip, 456 h, read-out: TGI; how it was run: as §1
# HCT-116 [26] = assay: Antiproliferative activity against human HCT116 cells after 72 hrs by MTT assay; format: functional, cell-based; settings: HCT-116, 72 h; how it was run: as §5
# SMMC-7721 [27] = assay: Induction of apoptosis in human SMMC7721 cells assessed as apoptotic cells at 0.2 uM after 72 hrs by FITC-Annexin-V/7AAD/propidium iodide staining based flow cytometry relative to control; format: functional; how it was run: as §3
# Mus musculus [28] = assay: Acute toxicity in ICR mouse assessed as effect on animal activity at 200 mg/kg, ip measured up to 14 days post dose; format: organism-based; settings: in vivo, 336 h; how it was run: as §4
# Mus musculus [29] = assay: Acute toxicity in ICR mouse assessed as mouse mortality level at 200 to 312.5 mg/kg, ip measured on day 5 to 14 post dose; format: organism-based; settings: in vivo; how it was run: as §4
smiles,measurement,setting,value
COc1ccc(Oc2c(/C=N\OCc3c(Cl)c(-c4ccc(Cl)cc4)nn3C)c(C)nn2C)cc1,TGI,SMMC-7721 [1],Dose-dependent effect
same,Activity,SMMC-7721 [2],Active
same,Activity,SMMC-7721 [3],Dose-dependent effect
same,Activity,SMMC-7721 [4],Active
same,Activity,SMMC-7721 [5],49.2%
same,survival at 14 day,[6],10%
same,LD50,[7],350 mg/kg
same,IC50,SGC-7901 [8],2.01 µM
same,Activity,Mus musculus [9],Non-Toxic
same,Activity,Mus musculus [10],Non-Toxic
same,Ratio IC50,HCT-116 [11],2 - 3
same,Activity,Mus musculus [12],Non-Toxic
same,IC50,SMMC-7721 [13],0.76 µM
same,survival at 14 day,[14],100%
same,Activity,SMMC-7721 [15],Dose-dependent effect
same,survival at 14 day,[16],40%
same,Ratio IC50,HCT-116 [17],17 - 50
same,Activity,Mus musculus [18],Non-Toxic
same,Ratio IC50,SGC-7901 [19],17 - 50
same,Ratio IC50,SGC-7901 [20],2 - 3
same,Activity,Mus musculus [21],Non-Toxic
same,Activity,Mus musculus [22],Non-Toxic
same,Activity,SMMC-7721 [23],Active
same,Ratio IC50,SMMC-7721 [24],17 - 50
same,inhibition in vivo at 30 mg/kg,SMMC-7721 [25],65.3%
same,IC50,HCT-116 [26],1.26 µM
same,Activity,SMMC-7721 [27],29.6%
same,Activity,Mus musculus [28],Non-Toxic
same,Activity,Mus musculus [29],Non-Toxic
